This note sets out measurements from ChEMBL document CHEMBL3091329, “Discovery of tetrahydroisoquinoline-based CXCR4 antagonists” (ACS Med Chem Lett, 2013).

Data set [1] is described as follows: Aqueous solubility in PBS at 7.4 after 90 mins by nephelometric analysis. Particulars: pH 7.4. The data set is classed as physicochemical.
Data set [2] can be described thus: Cytotoxicity against human MAGI-CCR5 cells assessed as cell viability after 2 to 6 days by MTS assay. Particulars: MAGI-CCR5 cells. (In general: Tetrazolium assays rely on reduction of a dye to a coloured formazan, in cell work by metabolically active cells.)
Data set [3] concerns the target T1, C-C chemokine receptor type 1 (Homo sapiens) (UniProt P32246).
T1 sequence (whole entry): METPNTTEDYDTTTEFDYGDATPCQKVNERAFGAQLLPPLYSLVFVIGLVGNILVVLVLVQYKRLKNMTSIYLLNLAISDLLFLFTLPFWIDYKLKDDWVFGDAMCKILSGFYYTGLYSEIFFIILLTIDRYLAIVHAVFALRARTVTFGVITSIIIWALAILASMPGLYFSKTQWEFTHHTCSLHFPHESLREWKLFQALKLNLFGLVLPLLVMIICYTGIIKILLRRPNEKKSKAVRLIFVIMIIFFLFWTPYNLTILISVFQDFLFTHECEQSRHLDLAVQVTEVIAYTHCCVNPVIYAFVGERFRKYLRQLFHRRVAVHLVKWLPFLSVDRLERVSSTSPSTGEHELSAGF
As to the kind of experiment: Inhibition of CCR1 (unknown origin) at 10 uM relative to control.

Data set [4] is described as follows: Half life in rat liver microsomes at 1 uM incubated for 3 mins prior to NADPH addition by LC-MS/MS analysis. It counts as ADME. In general terms: Liver microsomes are vesicles of endoplasmic reticulum, rich in cytochrome P450 enzymes.
Data set [5] is described as follows: AUC (0 to infinity) in jugular pre-cannulated Harlan Sprague-Dawley rat at 2 mg/kg, iv. More on the design: time infinity, dose 2 mg/kg, route intravenous. Particulars: plasma. It counts as ADME, organism-based.
Data set [6] in a line: Oral bioavailability in jugular pre-cannulated CRL Sprague-Dawley rat at 10 mg/kg. The data set is classed as ADME, organism-based. As to conditions: in vivo. The procedure, abridged:
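Oral dosing by gavage at 10 mg/kg, with an i.v. arm at 2 mg/kg. Plasma AUC was calculated for each route, and F was obtained from the dose-normalised ratio of oral to i.v. AUC.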

Data set [7] is described as follows: AUC (0 to infinity) in jugular pre-cannulated CRL Sprague-Dawley rat at 10 mg/kg, po. It counts as ADME, organism-based. More on the design: dose 10 mg/kg, route oral, time infinity. Particulars: plasma.
In data set [8] the target is T2, C-C chemokine receptor type 4 (Homo sapiens) (UniProt P51679).
T2 sequence (whole entry): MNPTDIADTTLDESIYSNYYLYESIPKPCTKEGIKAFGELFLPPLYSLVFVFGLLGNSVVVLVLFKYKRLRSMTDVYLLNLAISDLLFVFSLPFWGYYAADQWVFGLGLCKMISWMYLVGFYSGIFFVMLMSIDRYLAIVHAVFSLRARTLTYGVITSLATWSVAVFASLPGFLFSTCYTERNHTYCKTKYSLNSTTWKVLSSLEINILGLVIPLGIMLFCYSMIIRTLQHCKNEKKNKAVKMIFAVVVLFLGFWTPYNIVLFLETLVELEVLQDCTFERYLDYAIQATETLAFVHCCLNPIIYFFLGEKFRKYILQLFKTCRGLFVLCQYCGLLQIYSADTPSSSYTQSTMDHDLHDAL
As to the kind of experiment: Inhibition of CCR4 (unknown origin) at 10 uM relative to control.

For data set [9], the target named is C-C chemokine receptor type 2 (Homo sapiens) (UniProt P41597). Kind of data set: Inhibition of CCR2B (unknown origin) at 10 uM relative to control.
A short description of data set [10]: Plasma concentration in Harlan C57BL/6 mouse at 10 mg/kg, sc after 1 hr by LC/MS/MS analysis. The data set is classed as ADME, organism-based. More on the design: dose 10 mg/kg, route subcutaneous. The procedure, abridged: (§1)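 Harlan mice were given a single subcutaneous dose at 5, 10 or 20 mg/kg. Blood was sampled at multiple time points over about 8 h, and each sample was used for both total circulating WBC count and plasma drug level. Counts and concentrations were plotted against time for each dose.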

The target of data set [11] is T3, C-X-C chemokine receptor type 5 (Homo sapiens) (UniProt P32302).
T3 sequence (whole entry): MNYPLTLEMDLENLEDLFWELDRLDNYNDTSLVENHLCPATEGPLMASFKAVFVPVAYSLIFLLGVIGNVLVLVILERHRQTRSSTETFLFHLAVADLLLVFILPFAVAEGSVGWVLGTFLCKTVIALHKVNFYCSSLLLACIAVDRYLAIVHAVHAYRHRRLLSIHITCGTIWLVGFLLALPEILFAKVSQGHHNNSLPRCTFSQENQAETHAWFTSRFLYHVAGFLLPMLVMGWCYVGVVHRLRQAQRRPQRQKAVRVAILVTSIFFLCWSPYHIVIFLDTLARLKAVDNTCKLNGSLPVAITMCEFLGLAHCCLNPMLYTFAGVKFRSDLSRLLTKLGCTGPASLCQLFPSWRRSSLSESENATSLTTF
Kind of data set: Inhibition of CXCR5 (unknown origin) at 10 uM relative to control.

Data set [12] is described as follows: Half life in mouse liver microsomes at 1 uM incubated for 3 mins prior to NADPH addition by LC-MS/MS analysis. The data set is classed as ADME, Microsome.
Another data set has as its system Liver microsome. Kind of data set: Intrinsic clearance in human liver microsomes at 1 uM incubated for 3 mins prior to NADPH addition by LC-MS/MS analysis. It counts as ADME. As to conditions: 0.05 h.
Data set [13] concerns the target C-C chemokine receptor type 8 (Homo sapiens) (UniProt P51685). Kind of data set: Inhibition of CCR8 (unknown origin) at 10 uM relative to control.
The nature of data set [14]: Intrinsic clearance in mouse liver microsomes at 1 uM incubated for 3 mins prior to NADPH addition by LC-MS/MS analysis. It counts as ADME, Microsome. Particulars: 0.05 h.
Data set [15] is described as follows: Plasma concentration in Harlan C57BL/6 mouse at 5 mg/kg, sc after 1 hr by LC/MS/MS analysis. The data set is classed as ADME, organism-based. More on the design: dose 5 mg/kg, route subcutaneous. An outline of the steps:
as §1

For data set [16], the target named is T4, C-X-C chemokine receptor type 3 (Homo sapiens) (UniProt P49682).
T4 sequence (whole entry): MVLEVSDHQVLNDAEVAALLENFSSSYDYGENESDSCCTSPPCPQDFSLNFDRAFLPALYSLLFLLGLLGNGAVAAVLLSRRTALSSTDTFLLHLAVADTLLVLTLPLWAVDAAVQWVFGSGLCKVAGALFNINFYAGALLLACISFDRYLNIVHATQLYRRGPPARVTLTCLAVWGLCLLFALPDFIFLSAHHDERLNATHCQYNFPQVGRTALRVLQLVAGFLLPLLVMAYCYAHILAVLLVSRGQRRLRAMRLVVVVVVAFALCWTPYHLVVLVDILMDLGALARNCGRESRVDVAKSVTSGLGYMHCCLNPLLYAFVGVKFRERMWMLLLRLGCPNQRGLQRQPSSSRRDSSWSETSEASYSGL
As to the kind of experiment: Inhibition of CXCR3 (unknown origin) at 10 uM relative to control.

Data set [17] deals with T5, C-X-C chemokine receptor type 2 (Homo sapiens) (UniProt P25025).
T5 sequence (whole entry): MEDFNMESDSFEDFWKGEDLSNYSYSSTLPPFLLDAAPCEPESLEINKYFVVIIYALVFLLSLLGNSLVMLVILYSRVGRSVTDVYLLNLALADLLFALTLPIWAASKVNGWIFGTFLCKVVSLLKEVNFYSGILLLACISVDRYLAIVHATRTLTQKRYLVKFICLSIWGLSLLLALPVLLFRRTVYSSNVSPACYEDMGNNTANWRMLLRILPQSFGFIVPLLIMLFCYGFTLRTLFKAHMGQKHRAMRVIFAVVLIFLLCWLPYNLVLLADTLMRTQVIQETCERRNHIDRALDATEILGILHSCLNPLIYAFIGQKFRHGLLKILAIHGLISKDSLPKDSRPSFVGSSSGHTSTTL
As to the kind of experiment: Inhibition of CXCR2 (unknown origin) at 10 uM relative to control.

The structures appear in SMILES notation. Some results are limits rather than exact numbers.

Chain of C-C chemokine receptor type 8 (Homo sapiens) (P51685 whole entry): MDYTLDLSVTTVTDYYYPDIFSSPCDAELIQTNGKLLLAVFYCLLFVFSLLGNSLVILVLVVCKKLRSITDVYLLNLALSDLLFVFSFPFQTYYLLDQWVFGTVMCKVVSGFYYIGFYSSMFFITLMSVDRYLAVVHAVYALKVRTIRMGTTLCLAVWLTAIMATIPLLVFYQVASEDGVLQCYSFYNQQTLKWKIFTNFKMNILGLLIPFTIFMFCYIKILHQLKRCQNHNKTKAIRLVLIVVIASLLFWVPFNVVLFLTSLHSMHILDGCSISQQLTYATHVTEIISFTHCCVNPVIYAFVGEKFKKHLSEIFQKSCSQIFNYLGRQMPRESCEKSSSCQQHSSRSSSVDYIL
Chain of C-C chemokine receptor type 2 (Homo sapiens) (P41597 whole entry, looked up): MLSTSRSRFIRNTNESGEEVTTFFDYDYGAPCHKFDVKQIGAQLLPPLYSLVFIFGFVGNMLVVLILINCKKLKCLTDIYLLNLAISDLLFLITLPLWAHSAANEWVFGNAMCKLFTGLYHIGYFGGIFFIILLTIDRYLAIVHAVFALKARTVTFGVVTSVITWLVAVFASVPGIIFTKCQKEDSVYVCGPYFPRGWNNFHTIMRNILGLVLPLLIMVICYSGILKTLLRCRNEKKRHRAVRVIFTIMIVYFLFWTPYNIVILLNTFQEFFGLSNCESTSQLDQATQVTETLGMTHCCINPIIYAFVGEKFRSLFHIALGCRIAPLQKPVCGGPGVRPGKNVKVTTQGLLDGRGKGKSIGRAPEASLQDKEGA

By solubility (kinetic) is commonly meant the concentration staying in solution when a stock, usually in DMSO, is diluted into the medium. As usually defined, the CC50 is the concentration giving 50% cytotoxicity. The inhibition is the change of the read-out against control, counted positive when it falls. Low values mean a response near the control, high ones a response far below the control. Broadly, the half-life is the time in which the quantity being followed falls by half. A high value points to slow decline. The term AUC(0-inf) denotes the area under the concentration-time curve extrapolated to infinity. A low value points to less exposure. By bioavailability is commonly meant the share of a dose that reaches the circulation, judged against a reference dose that is usually intravenous. A lower bioavailability goes with little systemic uptake. `NCCCCN(C[C@H]1Cc2ccccc2CN1)[C@H]1CCCc2cccnc21` had a kinetic solubility at […] in data set [1] of more than 274 µM. Also, the CC50 in data set [2] was more than 10 µM. Besides, the inhibition in data set [3], in data set [8], in data set [9], in data set [11], in [13] and in [16] was less than 10% in each case. Besides, the inhibition in data set [17] was less than 10%. In addition, the half-life at 1 µM stood at 39 min in data set [4] and 22 min in data set [12]. For the same compound, the total exposure AUC(0-inf) in [5] is 108 ng·h/mL; in data set [7] it was 328 ng·h/mL. The compound also displayed a bioavailability in data set [6] of 63%. The concentration at 1 h was determined as 1020 ng/mL in data set [10] and 725 ng/mL in data set [15]. Further, the figures for the CLH (in the data set on Liver microsome; in data set [14]) were less than 0.02 mL/min/mg and 0.064 mL/min/mg, respectively.
